Calls of active or inactive are those of the source. The calls are words filed in the database; no cut-off is given here.
Legend:
[1] = Cell cycle arrest in human NB1 hTERT cells assessed as G1 phase accumulation at 1 uM after 72 hrs by propidium iodide staining based flow cytometry (reference value: 72.5%); format: functional
[2] = Cell cycle arrest in human MCF7 cells assessed as G1 phase accumulation at 1 uM after 144 hrs by propidium iodide staining based flow cytometry (reference value: 65.9%); format: functional
HeLa = assay: Induction of apoptosis in human HeLa cells assessed as late apoptotic cells at 5 uM after 48 hrs by Annexin-V FITC/propidium iodide staining based flow cytometry (reference value: 4.9%); format: functional
[3] = Antiproliferative activity against human IBR3-G SV40 cells after 72 hrs by XTT assay; format: functional, cell-based; conditions: IBR3-G SV40, 72 h
How it was run: (§1)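 Cells plated at 1500–2000 per well by doubling time, treated after 24 h with a concentration series in six triplicate wells, and incubated 72 h without a medium change. XTT reagent was then added for 4 h at 37 °C and absorbance read at 490 nm. IC50 is the concentration halving absorbance versus untreated cells. Experiments run in triplicate.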

[4] = Cell cycle arrest in human SK-N-AS cells assessed as S phase accumulation at 1 uM after 24 hrs by propidium iodide staining based flow cytometry (reference value: 21.3 +/- 1.14%); format: functional
[5] = Cell cycle arrest in human LAN1 cells assessed as S phase accumulation at 1 uM after 24 hrs by propidium iodide staining based flow cytometry (reference value: 23.5 +/- 1.32%); format: functional
[6] = Induction of apoptosis in human NB1 hTERT cells assessed as late apoptotic cells at 5 uM after 72 hrs by Annexin-V FITC/propidium iodide staining based flow cytometry (reference value: 4.6%); format: functional
[7] = Antiproliferative activity against human NB1 hTERT cells after 72 hrs by XTT assay; format: functional, cell-based; how it was run: as §1
[8] = Cell cycle arrest in human MCF7 cells assessed as S phase accumulation at 1 uM treated for 24 hrs followed by compound washout measured after 24 hrs by propidium iodide staining based flow cytometry (reference value: 12.2%); format: functional
[9] = Antiproliferative activity against human Kelly cells after 72 hrs by XTT assay; format: functional, cell-based; how it was run: as §1
[10] = Cell cycle arrest in human T98G cells assessed as S phase accumulation at 1 uM after 24 hrs by propidium iodide staining based flow cytometry (reference value: 5.1 +/- 0.82%); format: functional
MCF7 = assay: Antiproliferative activity against human MCF7 cells at 2 uM after 72 hrs by XTT assay; format: functional, cell-based
[11] = Cell cycle arrest in human T98G cells assessed as subG1 phase accumulation at 1 uM after 24 hrs by propidium iodide staining based flow cytometry relative to DMSO control; format: functional
[12] = Cell cycle arrest in human MCF7 cells assessed as G2/M phase accumulation at 1 uM after 24 hrs by propidium iodide staining based flow cytometry (reference value: 24.2 +/- 1.62%); format: functional
[13] = Cell cycle arrest in human NCI-H1299 cells assessed as G1 phase accumulation at 1 uM after 24 hrs by propidium iodide staining based flow cytometry (reference value: 61.2 +/- 1.69%); format: functional
[14] = Cell cycle arrest in human SH-SY5Y cells assessed as G2/M phase accumulation at 1 uM after 24 hrs by propidium iodide staining based flow cytometry (reference value: 26.2 +/- 1.27%); format: functional
[15] = Cell cycle arrest in human PC3 cells assessed as G1 phase accumulation at 1 uM after 24 hrs by propidium iodide staining based flow cytometry (reference value: 67 +/- 1.47%); format: functional; conditions: PC-3
[16] = Cell cycle arrest in human T98G cells assessed as G1 phase accumulation at 1 uM after 24 hrs by propidium iodide staining based flow cytometry (reference value: 86.1 +/- 1.29%); format: functional
[17] = Induction of apoptosis in human NB-1 cells assessed as late apoptotic cells at 5 uM after 72 hrs by Annexin-V FITC/propidium iodide staining based flow cytometry (reference value: 3.3%); format: cell-based; conditions: nb1, 72 h
[18] = Cell cycle arrest in human MCF7 cells assessed as G2/M phase accumulation at 1 uM treated for 24 hrs followed by compound washout measured after 24 hrs by propidium iodide staining based flow cytometry (reference value: 26.4%); format: functional
[19] = Cell cycle arrest in human NB-1 cells assessed as G2/M phase accumulation at 1 uM after 48 hrs by propidium iodide staining based flow cytometry (reference value: 12.4%); conditions: nb1, 48 h
[20] = Cytotoxicity against human HeLa cells assessed as inhibition of colony formation at 0.03 uM after 2 weeks by crystal violet staining based assay relative to control; format: functional; conditions: 336 h
How it was run: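 HeLa seeded at 100-200 cells/well in six-well plates and treated with 0.3 or 0.03 μM compound (DMSO control). Medium with compound changed every 3 days for about two weeks, until control colonies were visible. Colonies fixed and stained with 6.0% glutaraldehyde/0.5% crystal violet for 30 min, then counted against control. Done in triplicate.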

[21] = Antiproliferative activity against human SK-N-AS cells after 72 hrs by XTT assay; format: functional, cell-based; how it was run: as §1
[22] = Cell cycle arrest in human NCI-H1299 cells assessed as G2/M phase accumulation at 1 uM after 24 hrs by propidium iodide staining based flow cytometry (reference value: 22.2 +/- 1.74%); format: functional
[23] = Antiproliferative activity against human RD cells after 72 hrs by XTT assay; format: functional, cell-based; how it was run: as §1
[24] = Antiproliferative activity against human MRC5-SV1 S40 cells after 72 hrs by XTT assay; format: functional, cell-based; how it was run: as §1
[25] = Cell cycle arrest in human SK-N-AS cells assessed as subG1 phase accumulation at 1 uM after 24 hrs by propidium iodide staining based flow cytometry relative to DMSO control; format: functional

Molecule `Cc1[nH]c2c(c1-c1nnc(-c3ccccc3)o1)Cc1ccccc1-2` has an Activity [1] of 45.6%, an Activity [2] of 14.5% and an Activity (HeLa) of 85.1%. It also gave an IC50 [3] of 210 nM, an Activity [4] of 9.9% and an Activity [5] of 5.6%. It also gave an Activity [6] of 13.2%, an IC50 [7] of 130 nM and an Activity [8] of 11.6%. The IC50 [9] was 250 nM, the Activity [10] was 6.2% and the Activity (MCF7) was “Active”. It also gave an Activity [11] of 16.8%, an Activity [12] of 59.5 to 78.1% and an Activity [13] of 17.8%. For the same molecule, the Activity [14] was 43.9%, the Activity [15] was 23.3% and the Activity [16] was 11.1%. It also gave an Activity [17] of 8.3%, an Activity [18] of 31.7% and an Activity [19] of 15%. For the same molecule, the inhibition at 0.03 µM [20] was ≤ 50%, the IC50 [21] was 190 nM and the Activity [22] was 74.6%. For the same molecule, the IC50 [23] was 60 nM, the IC50 [24] was 130 nM and the Activity [25] was 6.3%.
